# From ChEMBL document CHEMBL1153878, “Hansch analysis of veratric acid derivatives as antimicrobial agents” (2009)
# Several values for one entry are separate records, joined by “and”; a condition that tells them apart may be missing. Identical values can stand only once.
# How the values were obtained:
# Type in all cases: functional
# Aspergillus niger = assay: Antifungal activity against Aspergillus niger MTCC 2425 by serial dilution method; design: -logMIC: scale not given here
# Escherichia coli = assay: Antibacterial activity against Escherichia coli MTCC 739 by serial dilution method; design: -logMIC: scale not given here
# Method in brief: (§1)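 Tube serial dilution in 1 ml sterile double strength nutrient broth I.P., test range […] per ml. Inoculum: […] of a saline suspension at 10⁵ cfu/ml from a fresh 24-h culture, grown in double strength nutrient broth at 37 ± 1 °C. […] Exact MIC refined by further dilution of the stock.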
# Bacillus subtilis = assay: Antibacterial activity against Bacillus subtilis MTCC 2423 by serial dilution method; design: -logMIC: unit not given here; method in brief: as §1
# Staphylococcus aureus = assay: Antibacterial activity against Staphylococcus aureus MTCC 1430 by serial dilution method; design: -logMIC: scale not given here; method in brief: as §1
# Candida albicans = assay: Antifungal activity against Candida albicans MTCC 227 by serial dilution method; design: -logMIC: unit not given here
# [1] = Aspergillus niger, MTCC 2425, read-out: MIC
# [2] = Escherichia coli, MTCC 739, read-out: MIC
# [3] = Bacillus subtilis, MTCC 2423, read-out: MIC
# [4] = Staphylococcus aureus, MTCC 1430, read-out: MIC
# [5] = Candida albicans, MTCC 227, read-out: MIC
SMILES,-logMIC (Aspergillus niger),MIC (Aspergillus niger; [1]) [µg/mL],-logMIC (Escherichia coli),MIC (Escherichia coli; [2]) [µg/mL],-logMIC (Bacillus subtilis),MIC (Bacillus subtilis; [3]) [µg/mL],-logMIC (Staphylococcus aureus),MIC (Staphylococcus aureus; [4]) [µg/mL],-logMIC (Candida albicans),MIC (Candida albicans; [5]) [µg/mL],MIC (Aspergillus niger) [µg/mL],MIC (Escherichia coli) [µg/mL],MIC (Bacillus subtilis) [µg/mL],MIC (Staphylococcus aureus) [µg/mL],MIC (Candida albicans) [µg/mL]
COc1ccc(C(=O)N(C)C)cc1OC,1.31,10,1.15,15,1.21,13,1.08,17,1.31,10,–,–,–,–,–
CCCCCCOC(=O)c1ccc(OC)c(OC)c1,1.28,14,1.22,16,1.33,12.5,1.2,16.5,1.3,13,–,–,–,–,–
COc1ccc(C(=O)NCCO)cc1OC,1.29,11.5,1.08,19,1.18,15,1.04,21,1.29,11.5,–,–,–,–,–
COc1ccc(C(=O)OCc2ccccc2)cc1OC,1.29,14,1.18,18,1.34,12.5,1.1,21.5,1.3,13.5,–,–,–,–,–
COc1ccc(C(=O)Oc2cccc3cccnc23)cc1OC,1.34,14,1.56,8.5,1.53,9,1.45,11,1.35,13.5,–,–,–,–,–
CCOC(=O)c1ccc(OC)c(OC)c1,1.23,12,1.02,20,1.12,16,0.98,22,1.23,12,–,–,–,–,–
CCCOC(=O)c1ccc(OC)c(OC)c1,1.2,14,1.25,12.5,1.2,14,0.98,24,1.1,18,–,–,–,–,–
CCCCOC(=O)c1ccc(OC)c(OC)c1,1.15,17,1.1,19,1.2,15,1.1,19,1.2,15,–,–,–,–,–
COc1ccc(C(=O)OCC(C)C)cc1OC,1.28 and 1.17,12.5,1.17 and 1.1,16,1.23 and 1.17,14,1.08 and 1.1,20,1.25 and 1.34,13.5,16,19,16,19,11
COc1ccc(C(=O)OC(C)(C)C)cc1OC,1.3,12,1.08,20,1.2,15,1.08,20,1.38,10,–,–,–,–,–
CCNC(=O)c1ccc(OC)c(OC)c1,1.26,11.5,1.01,20,1.21,13,0.95,23.5,1.31,10,–,–,–,–,–
CCCNC(=O)c1ccc(OC)c(OC)c1,1.28,12,1.08,19,1.23,13,1.08,19,1.25,12.5,–,–,–,–,–
CCCCCCCOC(=O)c1ccc(OC)c(OC)c1,1.37,12,1.3,14,1.35,12.5,1.25,16,1.25,16,–,–,–,–,–
COc1ccc(C(=O)Oc2ccccc2)cc1OC,1.34,11.5,1.21,16,1.27,14,1.15,18,1.3,12.5,–,–,–,–,–
CNC(=O)c1ccc(OC)c(OC)c1,1.18,12.5,1.05,17,1.18,13,0.95,22,1.28,13,–,–,–,–,–
COc1ccc(C(=O)OCCC(C)C)cc1OC,1.3,12.5,1.2,16,1.31,12.5,1.1,20,1.2,16,–,–,–,–,–
COc1ccc(C(=O)OC(C)C)cc1OC,1.25,12.5,1.2,14,1.2,14,1.01,22,1.35,10,–,–,–,–,–
C=CCOC(=O)c1ccc(OC)c(OC)c1,1.2,14,1.1,18,1.25,12.5,1,22,1.1,18,–,–,–,–,–
CCCCCOC(=O)c1ccc(OC)c(OC)c1,1.1,20,1.1,20,1.31,12.5,1.1,20,1.1,20,–,–,–,–,–
COc1ccc(C(N)=O)cc1OC,1.2,11,0.95,20,1.09,15,0.9,23,1.25,10,–,–,–,–,–
O=C(O)c1cn(C2CC2)c2cc(N3CCNCC3)c(F)cc2c1=O [CIPROFLOXACIN],–,–,3.33,–,3.33,–,3.33,–,–,–,–,–,–,–,–
OC(Cn1cncn1)(Cn1cncn1)c1ccc(F)cc1F [FLUCONAZOLE],2.64,–,–,–,–,–,–,–,2.64,–,–,–,–,–,–
